From ChEMBL document CHEMBL1156932, “Structure based drug design: development of potent and selective factor IXa (FIXa) inhibitors” (J Med Chem, 2010)

How the values were obtained:
[1] = target: Urokinase-type plasminogen activator (Homo sapiens, UniProt P00749)
[2] = Selectivity ratio of Ki for uPA to Ki for human recombinant factor 9a
[3] = Clearance in anesthetized Sprague-Dawley rat at 5 mg/kg, iv; type: ADME, organism-based; parameters: dose 5 mg/kg, route intravenous; conditions: in vivo
Summary of the method: (§1)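 Bolus iv injection over 15 s into anesthetised rats, 3 per group. Citrated blood taken under anesthesia predose and at 2, 5, 15, 30 min and 1, 2, 3 h. Plasma obtained by centrifugation at 1700g, 20 C, 5 min, then stored at -80 C. Two acetonitrile precipitations before drug measurement. Parameters derived by noncompartmental analysis of concentration–time curve.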

Coagulation factor IX = Coagulation factor IX (Homo sapiens, UniProt P00740); assay: Inhibition of human recombinant factor 9a by amidolytic assay
[4] = Metabolic stability in human liver assessed as turnover; type: ADME, tissue-based; conditions: read-out: Stability
[5] = Half life in anesthetized Sprague-Dawley rat at 5 mg/kg, iv; type: ADME, organism-based; parameters: dose 5 mg/kg, route intravenous; conditions: in vivo
Summary of the method: as §1

[6] = Cmax in anesthetized Sprague-Dawley rat at 5 mg/kg, iv; type: ADME, organism-based; parameters: dose 5 mg/kg, route intravenous; conditions: in vivo
Summary of the method: as §1

[7] = Selectivity ratio of Ki for factor 10a to Ki for human recombinant factor 9a
Coagulation factor X = Coagulation factor X (Homo sapiens, UniProt P00742); assay: Inhibition of factor 10a by amidolytic assay
Summary of the method: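 […] taken as the mean of at least three experiments. Variation between runs stated as under 10%.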

[8] = AUC (0 to infinity) in anesthetized Sprague-Dawley rat at 5 mg/kg, iv; type: ADME, organism-based; parameters: dose 5 mg/kg, route intravenous, time infinity; conditions: plasma
Summary of the method: as §1

Plasma [9] = assay: Anticoagulant potency in human plasma assessed as concentration required to double the thrombin time; type: functional
Summary of the method: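 Plasma from citrated blood of healthy volunteers, centrifuged at 2000g for 10 min and kept on ice. Plasma incubated 2 min at 37 C, then thrombin reagent added. Clotting time monitored at 660 nm on an automated analyzer.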

[10] = Protein binding in human plasma; type: ADME, cell-free; conditions: read-out: PPB (converted)
Plasma [11] = assay: Anticoagulant potency in human plasma assessed as concentration required to double the […]; type: functional
Summary of the method: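 Citrated plasma from healthy volunteers, centrifuged at 2000g for 10 min and held on ice. Plasma incubated 1 min at 37 C, aPTT reagent (FSL) added, then 3 min at 37 C. Clotting started with 0.025 M CaCl2. Clot formation read at 660 nm on an automated coagulation analyzer.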

Plasma [12] = assay: Anticoagulant potency in human plasma assessed as concentration required to double the prothrombin time; type: functional
Summary of the method: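 Citrated plasma from healthy volunteers, centrifuged at 2000g for 10 min and held on ice. Plasma incubated 3 min at 37 C before addition of thromboplastin PT reagent (Thromborel S). Clot formation followed at 660 nm in an automated coagulation analyzer.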

Chain of Coagulation factor IX (P00740 47-191 limits assumed): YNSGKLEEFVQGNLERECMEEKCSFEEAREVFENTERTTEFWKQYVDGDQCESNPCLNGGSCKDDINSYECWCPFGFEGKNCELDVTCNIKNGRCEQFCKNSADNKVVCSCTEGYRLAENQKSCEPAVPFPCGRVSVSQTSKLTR
Chain of Coagulation factor IX (P00740 227-461 limits assumed): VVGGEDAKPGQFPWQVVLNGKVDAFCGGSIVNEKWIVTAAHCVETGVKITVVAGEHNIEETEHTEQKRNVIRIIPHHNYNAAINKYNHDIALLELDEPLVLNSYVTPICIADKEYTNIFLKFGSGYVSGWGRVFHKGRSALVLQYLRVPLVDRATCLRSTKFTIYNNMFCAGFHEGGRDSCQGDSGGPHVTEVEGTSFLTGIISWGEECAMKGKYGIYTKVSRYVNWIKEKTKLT
Chain of Coagulation factor X (P00742 41-179 limits assumed): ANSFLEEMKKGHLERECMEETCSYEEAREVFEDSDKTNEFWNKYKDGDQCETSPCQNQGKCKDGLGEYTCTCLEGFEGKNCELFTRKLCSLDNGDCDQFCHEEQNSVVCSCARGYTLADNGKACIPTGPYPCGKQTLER
Chain of Coagulation factor X (P00742 235-488 limits assumed): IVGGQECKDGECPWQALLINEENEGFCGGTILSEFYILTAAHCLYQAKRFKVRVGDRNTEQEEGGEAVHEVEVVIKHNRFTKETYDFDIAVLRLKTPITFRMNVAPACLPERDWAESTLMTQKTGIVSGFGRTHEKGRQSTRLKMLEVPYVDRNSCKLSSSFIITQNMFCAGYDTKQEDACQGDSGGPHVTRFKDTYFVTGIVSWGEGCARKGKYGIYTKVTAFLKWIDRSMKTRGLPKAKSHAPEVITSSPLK

Row | Structure (SMILES) | Ki [1] | Ratio Ki [2] | clearance [3] | Ki (Coagulation factor IX) | metabolised [4] | half-life [5] | Cmax [6] | Ratio Ki [7] | Ki (Coagulation factor X) | AUC(0-inf) [8] | Activity (Plasma [9]) | fraction unbound [10] | Activity (Plasma [11]) | Activity (Plasma [12])
1 | N=C(N)c1cc2c(OC(COC(=O)Nc3ccc(F)cc3)c3ccccc3)cccc2s1 (centres undefined) | 780 nM | 98 | 32.4 mL/min/kg | 8 nM | 11% | 5.5 h | 10.5 µM | 213 | 1700 nM | 5.19 µM·h |  |  |  | 
2 | Cc1cc(NC(=O)OCC(Oc2cccc3sc(C(=N)N)cc23)c2ccccc2)n(C)n1 (centres undefined) | 169 nM | 17 | 129 mL/min/kg | 10 nM | 18% | 2.1 h | 5.19 µM | 205 | 2050 nM | 0.951 µM·h | 60 µM | 0.04 | 12.8 µM | 57 µM
